The source made the active and inactive calls. The calls are words filed in the database; no cut-off is given here.
Key:
[1] = test system: Saccharomyces cerevisiae; experiment: Growth inhibition of UFD2-deficient Saccharomyces cerevisiae YDL190C mutant at 20 ug/disc after 24 to 48 hrs by agar diffusion assay; type: functional; conditions: read-out: DIZ
Procedure, shortened: (§1)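 S. cerevisiae deletion mutants or wild type grown on YPD, seeded into liquid agar medium at an optical density of 0.1. 6 mm paper discs soaked with methanolic compound solution were placed on the plates and incubated at 30 °C. Growth was checked after 1 and 2 days, and the inhibition zone diameter was recorded in mm.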

[2] = test system: Saccharomyces cerevisiae; experiment: Growth inhibition of COX17-deficient Saccharomyces cerevisiae YLL009C mutant at 20 ug/disc after 24 to 48 hrs by agar diffusion assay; type: functional; conditions: read-out: DIZ; procedure, shortened: as §1
[3] = test system: Saccharomyces cerevisiae; experiment: Growth inhibition of GSH2-deficient Saccharomyces cerevisiae YOL049W mutant at 20 ug/disc after 24 to 48 hrs by agar diffusion assay; type: functional; conditions: read-out: DIZ; procedure, shortened: as §1
[4] = test system: Saccharomyces cerevisiae; experiment: Growth inhibition of RCK1-deficient Saccharomyces cerevisiae YGL158W mutant at 20 ug/disc after 24 to 48 hrs by agar diffusion assay; type: functional; conditions: read-out: DIZ; procedure, shortened: as §1
[5] = test system: Saccharomyces cerevisiae; experiment: Growth inhibition of GTT2-deficient Saccharomyces cerevisiae YLL060C mutant at 20 ug/disc after 24 to 48 hrs by agar diffusion assay; type: functional; conditions: read-out: DIZ; procedure, shortened: as §1
[6] = test system: Saccharomyces cerevisiae; experiment: Growth inhibition of POS5-deficient Saccharomyces cerevisiae YPL188W mutant at 20 ug/disc after 24 to 48 hrs by agar diffusion assay; type: functional; conditions: read-out: DIZ; procedure, shortened: as §1
[7] = test system: Saccharomyces cerevisiae; experiment: Growth inhibition of WSC4-deficient Saccharomyces cerevisiae YHL028W mutant at 20 ug/disc 24 to 48 hrs by agar diffusion assay; type: functional; conditions: read-out: DIZ; procedure, shortened: as §1
[8] = test system: Saccharomyces cerevisiae; experiment: Growth inhibition of PST2-deficient Saccharomyces cerevisiae YDR032C mutant at 20 ug/disc 24 to 48 hrs by agar diffusion assay; type: functional; conditions: read-out: DIZ; procedure, shortened: as §1
[9] = test system: Saccharomyces cerevisiae; experiment: Growth inhibition of SOD2-deficient Saccharomyces cerevisiae YHR008C mutant at 20 ug/disc 24 to 48 hrs by agar diffusion assay; type: functional; conditions: read-out: DIZ; procedure, shortened: as §1
[10] = test system: Saccharomyces cerevisiae; experiment: Growth inhibition of SOD1-deficient Saccharomyces cerevisiae YJR104C mutant at 20 ug/disc after 24 to 48 hrs by agar diffusion assay; type: functional; conditions: read-out: DIZ; procedure, shortened: as §1
[11] = test system: Saccharomyces cerevisiae; experiment: Growth inhibition of wild type Saccharomyces cerevisiae BY4741 at 20 ug/disc after 24 to 48 hrs by agar diffusion assay; type: functional; conditions: read-out: DIZ; procedure, shortened: as §1
[12] = test system: A-431; experiment: Induction of apoptosis in human A431 cells after 12 hrs by FITC-annexin V/PI staining-based flow cytometric analysis; type: functional, cell-based
[13] = test system: A-431; experiment: Induction of apoptosis in human A431 cells assessed as late apoptotic cells at 13 uM after 12 hrs by FITC-annexin V/PI staining-based flow cytometric analysis (reference value: 7.4%); type: functional
[14] = test system: A-431; experiment: Induction of apoptosis in human A431 cells assessed as early apoptotic cells at 13 uM after 12 hrs by FITC-annexin V/PI staining-based flow cytometric analysis (reference value: 0.6%); type: functional
[15] = test system: A-431; experiment: Induction of apoptosis in human A431 cells assessed as late apoptotic cells at 11 uM after 12 hrs by FITC-annexin V/PI staining-based flow cytometric analysis (reference value: 7.4%); type: functional
[16] = test system: A-431; experiment: Induction of apoptosis in human A431 cells assessed as early apoptotic cells at 11 uM after 12 hrs by FITC-annexin V/PI staining-based flow cytometric analysis (reference value: 0.6%); type: functional
[17] = test system: A-431; experiment: Induction of apoptosis in human A431 cells assessed as late apoptotic cells at 8 uM after 12 hrs by FITC-annexin V/PI staining-based flow cytometric analysis (reference value: 7.4%); type: functional
[18] = test system: A-431; experiment: Induction of apoptosis in human A431 cells assessed as early apoptotic cells at 8 uM after 12 hrs by FITC-annexin V/PI staining-based flow cytometric analysis (reference value: 0.6%); type: functional
[19] = test system: A-431; experiment: Induction of apoptosis in human A431 cells assessed as caspase3/7 activation at 2.8 uM after 24 hrs by caspase-Glo assay; type: functional, cell-based
Procedure, shortened: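 A-431 cells (20,000/well, 384-well) were incubated with compound for 1, 2, 4, 6, 12 and 24 h in the dark at 37 °C, 5% CO2. Caspase-Glo 3/7 reagent was added for 30 min at room temperature in the dark. Luminescence was then read on a plate luminometer.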

[20] = test system: MCF7; experiment: Induction of Cell cycle arrest in human MCF7 cells assessed as G2/M phase cells at IC50 concentration after 24 hrs by PI-staining based flow cytometric analysis (reference value: 13%); type: functional
Procedure, shortened: (§2)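 MCF-7 cells (10^6) were treated for 24 h, with methanol as the vehicle control. Cells were fixed in cold 70% methanol at 4 °C for one day, washed with PBS, and permeabilized with 0.1% saponin in PBS. They were stained with propidium iodide plus RNase for 30 min. DNA content was read by flow cytometry, giving percentages of cells per cell-cycle phase.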

[21] = test system: MCF7; experiment: Induction of Cell cycle arrest in human MCF7 cells assessed as S phase cells at IC50 concentration after 24 hrs by PI-staining based flow cytometric analysis (reference value: 19%); type: functional; procedure, shortened: as §2
[22] = test system: MCF7; experiment: Induction of Cell cycle arrest in human MCF7 cells assessed as G0/1 phase cells at IC50 concentration after 24 hrs by PI-staining based flow cytometric analysis (reference value: 68%); type: functional; procedure, shortened: as §2
[23] = test system: MCF7; experiment: Induction of oxidative stress in human MCF7 cells assessed as decrease in GSH level at 5 uM after 1 hr by DTNB assay relative to control; type: functional; set-up: scale not given: the % may be the effect or the level left
Procedure, shortened: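 MCF-7 cells (10^6) were treated for 1 h at 37 °C, trypsinized, and washed twice with cold PBS. GSH was extracted with chilled 5% metaphosphoric acid at 4 °C for 2 h, then the lysate was centrifuged. Supernatant was mixed with 0.2 M sodium phosphate pH 8.0 and 0.04 mM DTNB for 10 min at room temperature. Absorbance was read at 412 nm against a reagent blank, and GSH was quantified from a standard curve.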

[24] = Cytotoxicity against human PHF cells after 24 hrs by MTT assay; type: cell-based
Procedure, shortened: (§3)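 MTT assay. Cells were seeded at 50,000 cells/mL in medium with 10% fetal calf serum and grown for two days at 37 °C, 10% CO2. Serial dilutions of compound were then added for 24 h. MTT was added (final 0.5 mg/mL) for 2 h, and the formazan was pelleted, washed, dissolved in isopropanol with 0.4% HCl and read at 590 nm. IC50 is the concentration giving 50% of untreated-control absorbance, taken from dose-response curves; mean of two parallel experiments.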

[25] = test system: HUVEC; experiment: Cytotoxicity against human HUVEC cells after 24 hrs by MTT assay; type: cell-based; procedure, shortened: as §3
[26] = test system: A-431; experiment: Cytotoxicity against human A431 cells after 24 hrs by MTT assay; type: functional, cell-based; conditions: A-431, 24 h; procedure, shortened: as §3
[27] = test system: A498; experiment: Cytotoxicity against human A498 cells after 24 hrs by MTT assay; type: functional, cell-based; conditions: A498, 24 h; procedure, shortened: as §3
[28] = test system: MCF7; experiment: Cytotoxicity against human MCF7 cells after 24 hrs by MTT assay; type: functional, cell-based; conditions: MCF7, 24 h; procedure, shortened: as §3

SMILES: CC1=C([Se]CC(OC(=O)CC[Se]c2ccccc2)C(=O)NCCCCCC(=O)OCc2ccccc2)C(=O)c2ccccc2C1=O (stereo not drawn)
- zone of inhibition at 20 µg/disc [1]: 15 mm
- zone of inhibition at 20 µg/disc [2]: 15 mm
- zone of inhibition at 20 µg/disc [3]: 15 mm
- zone of inhibition at 20 µg/disc [4]: 15 mm
- zone of inhibition at 20 µg/disc [5]: 25 mm
- zone of inhibition at 20 µg/disc [6]: 17 mm
- zone of inhibition at 20 µg/disc [7]: 26 mm
- zone of inhibition at 20 µg/disc [8]: 16 mm
- zone of inhibition at 20 µg/disc [9]: 19 mm
- zone of inhibition at 20 µg/disc [10]: 14 mm
- zone of inhibition at 20 µg/disc [11]: 0 mm
- Activity [12]: Dose-dependent effect
- Activity [13]: 29.3%
- Activity [14]: 4.1%
- Activity [15]: 13.1%
- Activity [16]: 7.7%
- Activity [17]: 12.9%
- Activity [18]: 2.5%
- Activity [19]: Active
- Activity [20]: 6%
- Activity [21]: 6.8%
- Activity [22]: 87%
- Activity [23]: 62%
- IC50 [24]: 6 µM
- IC50 [25]: 3 µM
- IC50 [26]: 4 µM
- IC50 [27]: 4 µM
- IC50 [28]: 9 µM
